Shown are actives, neighbours in structure and some others; about 1.5% of the full set was active somewhere.
APJ agonist = agonists of human APJ apelin receptor | activation, % at 20 µM | P35414 | CHO-K1 APJ PathHunter beta-arrestin, luminescence; 0% DMSO wells, 100% apelin | actives 0.11% (n = 330,000);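 active = activation more than six SD over the plate average, tested at 20 µM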;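 note: 0% = DMSO alone and 100% = apelin-13 at 10 nM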
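Assay system: engineered CHO-K1 APJ arrestin reporter cells; Amount: 1000 CHO-K1 reporter cells seeded per well; Dosing: one dose, 20 µM compound, 1% DMSO; Times: compound stimulation 90 min at 25 °C, detection 60 min; Measured by: luminescent beta-gal fragment complementation, chemiluminescent substrate; Read-out: APJ–arrestin association signal; Controls: DMSO vs Apelin-13 10 nM.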
EBI2 block = EBI2 (human) antagonism. P32249. EBI2 beta-arrestin recruitment, luminescence, 7a,25-OHC stimulated. inhibition, % at 5 µM. actives 0.81% (n = 360,000); in the data active = inhibition above about 38%;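 note: enzyme fragment complementation signal reports receptor beta-arrestin coupling in cells; 0% = agonist plus DMSO wells and 100% = wells without agonist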
APJ antag = blocks the human apelin receptor APJ. P35414. CHO-K1 APJ beta-arrestin complementation, luminescence. inhibition, % at 20 µM. actives 0.32% (n = 330,000). AID 2521;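 active = inhibition above about 40% at 20 µM, limit read from the data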;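 note: cells challenged with 10 nM apelin-13 agonist together with compound; plate controls were apelin-13 plus DMSO wells for no effect and DMSO wells lacking apelin-13 for full effect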
CXCR6 inh = blocks human CXCR6 beta-arrestin recruitment; O00574; CHO-K1 PathHunter CXCR6 beta-arrestin, luminescence; inhibition, % at 20 µM; actives 0.36% (n = 360,000); AID 602244; in the data active = inhibition above about 34%, passing the limit was not always enough;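 note: antagonist mode with CXCL16 agonist at 10 nM final; 0% = 10 nM CXCL16 with DMSO and 100% = unstimulated wells without agonist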
Target sequence (O00574 whole entry, looked up): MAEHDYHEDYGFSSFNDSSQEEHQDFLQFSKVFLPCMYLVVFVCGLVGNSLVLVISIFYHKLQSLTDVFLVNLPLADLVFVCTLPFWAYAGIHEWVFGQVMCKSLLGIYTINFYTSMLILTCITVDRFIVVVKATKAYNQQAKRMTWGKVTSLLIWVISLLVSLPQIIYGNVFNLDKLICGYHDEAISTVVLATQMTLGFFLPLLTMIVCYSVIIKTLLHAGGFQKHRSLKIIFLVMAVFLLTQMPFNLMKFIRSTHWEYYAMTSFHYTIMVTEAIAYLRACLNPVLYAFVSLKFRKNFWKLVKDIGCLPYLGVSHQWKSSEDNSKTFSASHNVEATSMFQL
CCR6 antagonist = CCR6 (human) receptor antagonism; CHO-K1 CCR6 PathHunter beta-arrestin, luminescence, CCL20-stimulated; inhibition, % at 20 µM; actives 0.49% (n = 340,000);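 active = compounds whose inhibition of the agonist-driven luminescence signal at 20 µM reaches about 50%, limit read from the data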;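 note: cells stimulated with CCL20 at 14 nM final; plate controls were DMSO with CCL20 for no effect and DMSO without agonist for full effect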
EBI2 conf = confirmation of human EBI2 receptor antagonists. shares compounds with EBI2 block. EBI2 beta-arrestin luminescence, 7a,25-OHC antagonism. inhibition, % at 5 µM. actives 29% (n = 2,400). AID 651997;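 active = inhibition of at least 50%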
EBI2 ag = counter-screen for EBI2 antagonists: EBI2 agonist activity. EBI2-expressing cells, agonist mode, luminescence, 60 min; 0% vehicle, 100% 7α,25-dihydroxycholesterol control. activation, % at 5 µM. shares compounds with EBI2 block. AID 652000. 2,400 tested, under 10 active;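 active = activation of at least 50%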
bGal counter = counter-screen for EBI2 antagonists: E. coli beta-galactosidase inhibition | inhibition, % at 5 µM | shares compounds with EBI2 block | AID 652176 | purified beta-galactosidase, luminescent Galacton Star, 15 min | actives 1% (n = 2,400);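 active = replicate-average signal at least 3 plate SD below neutral wells, shown as high inhibition, flagging enzyme-inhibiting false positives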;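 note: 0% = DMSO wells with enzyme and 100% = wells lacking enzyme; higher means stronger loss of beta-gal luminescence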
The depositor's hits bear a star; ! = a repeat was not active.

Results for Cc1ccc(C)c(N2CCN(C(=O)CCC(=O)Nc3nnc(C(F)(F)F)s3)CC2)c1 ?
APJ agonist: -3; EBI2 block: -3; APJ antag: 3; CXCR6 inh: -1; CCR6 antagonist: 8

What do the screens show for `COc1ccc(C2=NN(C(=O)CSc3cn(C)c4ccccc34)C(c3ccc(OC)cc3)C2)cc1` (stereo not given)?
APJ agonist: -4; EBI2 block: 84*; APJ antag: 5; CXCR6 inh: 6; CCR6 antagonist: 4; EBI2 conf: 65*; EBI2 ag: -1; bGal counter: -10

How did CCOCCCNS(=O)(=O)c1ccc(NC(=O)C2CC(=O)N(c3ccc(C)cc3)C2)cc1 (stereo not given) do in these assays?
APJ agonist: -2; EBI2 block: 65*; APJ antag: 3; CXCR6 inh: -4; CCR6 antagonist: 20; EBI2 conf: 39; EBI2 ag: -2; bGal counter: -12

How did CCOc1ccc(NC(=O)CN2CCN(C3c4ccccc4-c4ccccc43)CC2)cc1 do in these assays?
APJ agonist: -4; EBI2 block: 68*; APJ antag: 2; CXCR6 inh: -7; CCR6 antagonist: 4; EBI2 conf: 49; EBI2 ag: 0; bGal counter: 3

Results for O=C1NC[C@H](CCCCN2CCN(CC3CCCCC3)C(=O)C2=O)N(CCc2ccccc2)C1=O ?
EBI2 block: 3; CXCR6 inh: -4

Results for COc1ccc(OCC(O)CNc2ccc(Br)cc2)cc1 (stereo not given) ?
APJ agonist: 0; EBI2 block: 76*; APJ antag: 0; CXCR6 inh: -1; CCR6 antagonist: -3; EBI2 conf: 52*; EBI2 ag: 0; bGal counter: -9

How did COCC(C)n1c(-c2ccc3c(c2)NC(=O)CO3)csc1=Nc1ccc(OC(F)F)cc1 (stereo not given) do in these assays?
APJ agonist: -4; EBI2 block: 58*; APJ antag: 7; CXCR6 inh: 26; CCR6 antagonist: 62*!; EBI2 conf: 58*!; EBI2 ag: 0; bGal counter: 1

Results for CC1(c2nnc(-c3ccc(Cl)cc3)o2)CC(c2ccncc2)=NO1 (stereo not given) ?
APJ agonist: -1; EBI2 block: -9; APJ antag: 12; CXCR6 inh: 2; CCR6 antagonist: -1

What do the screens show for `Cc1ccc(/C=C/C(=O)NN2CCN(C)CC2)cc1`?
APJ agonist: -1; EBI2 block: 64*; APJ antag: 8; CXCR6 inh: -2; CCR6 antagonist: 2; EBI2 conf: 39; EBI2 ag: -1; bGal counter: -7

What do the screens show for `N#Cc1ccc(OCC(=O)N2CCN(S(=O)(=O)c3ccc(Cl)s3)CC2)cc1`?
APJ agonist: -3; EBI2 block: 81*; APJ antag: 0; CXCR6 inh: -2; CCR6 antagonist: 0; EBI2 conf: 44; EBI2 ag: 1; bGal counter: 4

How did CC1CCN(C(=O)c2cc3c(ccc4ccccc43)o2)CC1 do in these assays?
APJ agonist: -6; EBI2 block: 82*; APJ antag: -20; CXCR6 inh: 5; CCR6 antagonist: 31; EBI2 conf: 62*; EBI2 ag: 0; bGal counter: -5

What do the screens show for `COC(=O)c1cc(=O)n(Cc2ccc3c(c2)OCO3)c(=Nc2ccccc2)s1`?
APJ agonist: -7; EBI2 block: 53*; APJ antag: 19; CXCR6 inh: 9; CCR6 antagonist: 3; EBI2 conf: 58*; EBI2 ag: -1; bGal counter: -15

Results for Clc1ccc(CN(CC2CCCO2)C(c2cccs2)c2nnnn2C2CCCC2)cc1 (stereo not given) ?
APJ agonist: -1; EBI2 block: 49*; APJ antag: 15; CXCR6 inh: 10; CCR6 antagonist: 32; EBI2 conf: 4; EBI2 ag: -1; bGal counter: -13

What do the screens show for `O=C(Nc1ccc(Oc2ccccc2)nc1)C1CCCCN1Cc1ccco1` (stereo not given)?
APJ agonist: -1; EBI2 block: 54*; APJ antag: 4; CXCR6 inh: -5; CCR6 antagonist: 15; EBI2 conf: 25; EBI2 ag: 0; bGal counter: 4

What do the screens show for `Cc1cc(C)nc(Nc2nc(C(N)Cc3ccc(Cl)cc3)cs2)n1` (stereo not given)?
EBI2 block: 0; CXCR6 inh: -14

What do the screens show for `c1ccc(CNc2nc(NCC3CC3)nc3cc(-c4ccccc4)sc23)cc1`?
EBI2 block: 63*; CXCR6 inh: 6; EBI2 conf: 48; EBI2 ag: -1; bGal counter: -8

Results for O=C(Cc1ccccc1)N1CCC(c2ccccc2)C1 (stereo not given) ?
APJ agonist: 1; EBI2 block: 2; APJ antag: 1; CXCR6 inh: 10; CCR6 antagonist: 0

What do the screens show for `CC(C)CC(=O)N1CCN(C(=O)c2ccc(-c3ccccc3)cc2)CC1`?
APJ agonist: 0; EBI2 block: 74*; APJ antag: 16; CXCR6 inh: -18; CCR6 antagonist: -5; EBI2 conf: 25; EBI2 ag: 0; bGal counter: 7

How did CCOC(=O)C1CCN(CC(=O)Nc2cc(C)nn2-c2nc3ccccc3s2)CC1 do in these assays?
APJ agonist: -3; EBI2 block: 55*; APJ antag: 8; CXCR6 inh: 12; CCR6 antagonist: 4; EBI2 conf: 22; EBI2 ag: 1; bGal counter: -9

Results for O=C(c1cc2c(s1)-c1ccccc1OC2)N1CCN(c2ccccn2)CC1 ?
APJ agonist: -3; EBI2 block: 45*; APJ antag: -55; CXCR6 inh: 3; CCR6 antagonist: 14; EBI2 conf: 34; EBI2 ag: 0; bGal counter: -7

What do the screens show for `O=C1C=C(c2ccc3ccccc3c2)C[C@@H](c2ccc(Cl)cc2)C1`?
APJ agonist: -5; EBI2 block: 74*; APJ antag: 3; CXCR6 inh: 3; CCR6 antagonist: 16; EBI2 conf: 70*; EBI2 ag: -1; bGal counter: -5

Results for CC1CCN(C(=O)c2cc3ccccc3c(=O)o2)CC1 ?
APJ agonist: 0; EBI2 block: -2; APJ antag: 10; CXCR6 inh: -2; CCR6 antagonist: 7

Results for CCCN1C(=O)/C(=C/C=C2\N(CC)c3ccccc3C2(C)C)SC1=S ?
APJ agonist: -12; EBI2 block: 37; APJ antag: 15; CXCR6 inh: 20; CCR6 antagonist: 34
